Laboratory results: ChEMBL document CHEMBL1146375, “Synthetic studies on novel benzimidazolopeptides with antimicrobial, cytotoxic and anthelmintic potential” (2007)
≈ marks a conversion by molar mass, not a printed value.

Experiments:
[1] = tested on: Bacillus subtilis; assay: Antibacterial activity against Bacillus subtilis NCIM 2063 after 18 hrs by disc diffusion method; format: functional
In short: (§1)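 Modified Kirby-Bauer disc diffusion. Plates inoculated with spore suspension (about 6 × 10⁴ spores mL^-1). Sterile 6 mm paper discs carried test samples at 10 mg mL^-1; ciprofloxacin disc as reference, DMF disc as negative control. Plates held 18 h at 37 °C. Inhibition zone diameters (mm) averaged over triplicate sets.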

[2] = tested on: Staphylococcus aureus; assay: Antibacterial activity against Staphylococcus aureus NCIM 2079 after 18 hrs by disc diffusion method; format: functional; in short: as §1
[3] = tested on: Pseudomonas aeruginosa; assay: Antibacterial activity against Pseudomonas aeruginosa NCIM 2034 after 18 hrs by disc diffusion method; format: functional; in short: as §1
[4] = tested on: Escherichia coli; assay: Antibacterial activity against Escherichia coli NCIM 2065 after 18 hrs by disc diffusion method; format: functional; in short: as §1
[5] = tested on: Candida albicans; assay: Antifungal activity against Candida albicans MUCC 29 after 48 hrs by disc diffusion method; format: functional
In short: (§2)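 Agar well diffusion on plates inoculated with spore suspension in normal saline from cultures on Sabouraud's broth. Wells punched and loaded with test samples or griseofulvin at 10 mg mL^-1, with DMSO as negative control. Incubated 48 h at 37 °C.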

[6] = tested on: Microsporum audouinii; assay: Antifungal activity against Microsporum audouinii MUCC 545 after 48 hrs by disc diffusion method; format: functional; in short: as §2
[7] = tested on: Trichophyton benhamiae; assay: Antifungal activity against Trichophyton mentagrophytes MUCC 665 after 48 hrs by disc diffusion method; format: functional, Arthroderma benhamiae; in short: as §2
[8] = tested on: Aspergillus niger; assay: Antifungal activity against Aspergillus niger MUCC 177 after 48 hrs by disc diffusion method; format: functional; in short: as §2
[9] = tested on: Bacillus subtilis; assay: Antibacterial activity against Bacillus subtilis NCIM 2063 after 18 hrs by tube dilution method; format: functional; conditions: NCIM 2063, 18 h
In short: (§3)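 Tube dilution MIC. Stock diluted in sterile broth to seven concentrations from 200 to 3.1 […]. Each tube inoculated with one loopful of test bacterium and incubated 18 h at 37 °C. MIC read from presence or absence of growth.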

[10] = tested on: Staphylococcus aureus; assay: Antibacterial activity against Staphylococcus aureus NCIM 2079 after 18 hrs by tube dilution method; format: functional; conditions: NCIM 2079, 18 h; in short: as §3
[11] = tested on: Pseudomonas aeruginosa; assay: Antibacterial activity against Pseudomonas aeruginosa NCIM 2034 after 18 hrs by tube dilution method; format: functional; conditions: NCIM 2034, 18 h; in short: as §3
[12] = tested on: Escherichia coli; assay: Antibacterial activity against Escherichia coli NCIM 2065 after 18 hrs by tube dilution method; format: functional; conditions: NCIM 2065, 18 h
[13] = tested on: Candida albicans; assay: Antifungal activity against Candida albicans MUCC 29 after 48 hrs by tube dilution method; format: functional
In short: (§4)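 Tube dilution MIC as for bacteria (seven concentrations, 200–3.1 […]), with DMSO in place of DMF. Tubes inoculated with fungal culture and incubated 48 h at 37 °C. MIC read from presence or absence of growth.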

[14] = tested on: Microsporum audouinii; assay: Antifungal activity against Microsporum audouinii MUCC 545 after 48 hrs by tube dilution method; format: functional; in short: as §4
[15] = tested on: Trichophyton benhamiae; assay: Antifungal activity against Trichophyton mentagrophytes MUCC 665 after 48 hrs by tube dilution method; format: functional, Arthroderma benhamiae; in short: as §4
[16] = tested on: Eudrilus; assay: Anthelmintic activity against Eudrilus sp. assessed as mean paralyzing time; format: functional
In short: (§5)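 Earthworms exposed to test suspensions at 2 mg mL^-1 (0.2% w/v), made by triturating compound with Tween 80 (0.5%) and distilled water, then mechanically stirred 30 min. Mebendazole suspension prepared alike as reference. Paralysis and death times recorded; death confirmed by no movement in 50 °C water. Means from triplicate sets.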

[17] = tested on: Eudrilus; assay: Anthelmintic activity against Eudrilus sp. assessed as mean death time; format: functional
In short: (§6)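 Earthworms exposed to test suspensions at 2 mg mL−1, prepared by triturating compound with Tween 80 (0.5%) and distilled water, stirring 30 min, then diluting to 0.2% w/v. Mebendazole suspension was made the same way. Death was confirmed by moving worms into 50 °C warm water and looking for movement. Mean death time (min) taken from triplicate sets.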

[18] = Growth inhibition of DLA cells at 500 ug/mL after 3 hrs; format: functional; conditions: Mus musculus
In short: (§7)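 DLA and EAC cells passaged intraperitoneally in albino mice, harvested after 15–20 days and adjusted to 1 × 10⁶ cells/mL. Dilutions in Dulbecco's medium (500–31.25, some down to 3.91 µg/mL; 5-FU reference) mixed 1:1 with cells and held 3 h at 37 °C. Trypan blue exclusion gave % growth inhibition; CTC50 by graphical extrapolation.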

[19] = Growth inhibition of DLA cells at 250 ug/mL after 3 hrs; format: functional; conditions: Mus musculus; in short: as §7
[20] = Growth inhibition of DLA cells at 125 ug/mL after 3 hrs; format: functional; conditions: Mus musculus; in short: as §7
[21] = Growth inhibition of DLA cells at 62.5 ug/mL after 3 hrs; format: functional; conditions: Mus musculus; in short: as §7
[22] = Growth inhibition of DLA cells at 31.25 ug/mL after 3 hrs; format: functional; conditions: Mus musculus; in short: as §7
[23] = Growth inhibition of DLA cells after 3 hrs; format: functional; conditions: Mus musculus; in short: as §7
[24] = Growth inhibition of EAC cells at 500 ug/mL after 3 hrs; format: functional; conditions: Mus musculus, Ehrlich; in short: as §7
[25] = Growth inhibition of EAC cells at 250 ug/mL after 3 hrs; format: functional; conditions: Mus musculus, Ehrlich; in short: as §7
[26] = Growth inhibition of EAC cells at 125 ug/mL after 3 hrs; format: functional; conditions: Mus musculus, Ehrlich; in short: as §7
[27] = Growth inhibition of EAC cells at 62.5 ug/mL after 3 hrs; format: functional; conditions: Mus musculus, Ehrlich; in short: as §7
[28] = Growth inhibition of EAC cells at 31.25 ug/mL after 3 hrs; format: functional; conditions: Mus musculus, Ehrlich; in short: as §7
[29] = Growth inhibition of EAC cells after 3 hrs; format: functional; conditions: Mus musculus, Ehrlich; in short: as §7
[30] = Anthelmintic activity against Megascoplex konkanensis ICARBC 211 assessed as mean paralyzing time; format: functional; in short: as §5
[31] = Anthelmintic activity against Megascoplex konkanensis ICARBC 211 assessed as mean death time; format: functional; in short: as §5
[32] = tested on: Pontoscolex corethrurus; assay: Anthelmintic activity against Pontoscolex corethrurus ICARBC 408 assessed as mean paralyzing time; format: functional; in short: as §5
[33] = tested on: Pontoscolex corethrurus; assay: Anthelmintic activity against Pontoscolex corethrurus ICARBC 408 assessed as mean death time; format: functional; in short: as §6

| SMILES | inhibition zone (IZ) [1] [mm] | inhibition zone (IZ) [2] [mm] | inhibition zone (IZ) [3] [mm] | inhibition zone (IZ) [4] [mm] | inhibition zone (IZ) [5] [mm] | inhibition zone (IZ) [6] [mm] | inhibition zone (IZ) [7] [mm] | inhibition zone (IZ) [8] [mm] | MIC [9] [µg/mL] | MIC [10] [µg/mL] | MIC [11] [µg/mL] | MIC [12] [µg/mL] | MIC [13] [µg/mL] | MIC [14] [µg/mL] | MIC [15] [µg/mL] | Time [16] [min] | Time [17] [min] | TIME [30] [h] | TIME [31] [h] | Time [32] [min] | also measured |
| --- | --- | --- | --- | --- | --- | --- | --- | --- | --- | --- | --- | --- | --- | --- | --- | --- | --- | --- | --- | --- | --- |
| CC(C)[C@H](NC(=O)c1cc(-c2nc3ccc([N+](=O)[O-])cc3[nH]2)ccc1O)C(=O)N[C@@H](Cc1ccccc1)C(=O)N[C@@H](Cc1cnc[nH]1)C(=O)O | 13 | 11 | 24 | 16 | 19 | 12 | 13 | 19 | 6 (≈ 8.79 µM) | 12.5 (≈ 18.3 µM) | 12.5 (≈ 18.3 µM) | 12.5 (≈ 18.3 µM) | 6 (≈ 8.79 µM) | 12.5 (≈ 18.3 µM) | 6 (≈ 8.79 µM) | 11.55 | 21.72 | 0.174 | 0.326 | 11.87 | inhibition at 500 µg/mL [18]: 42.1%; inhibition at 250 µg/mL [19]: 28.9%; inhibition at 125 µg/mL [20]: 26.3%; inhibition at 62.5 µg/mL [21]: 21%; inhibition at 31.25 µg/mL [22]: 10.5%; CC50 [23]: > 718 µM; inhibition at 500 µg/mL [24]: 10.7%; inhibition at 250 µg/mL [25]: 7.14%; inhibition at 125 µg/mL [26]: 7.14%; inhibition at 62.5 µg/mL [27]: 3.57%; inhibition at 31.25 µg/mL [28]: 3.57%; CC50 [29]: > 718 µM; Time [33]: 22.79 min |
| COC(=O)[C@H](CCCNC(=N)N[N+](=O)[O-])NC(=O)c1ccc(-c2nc3cc(C)c(C)cc3[nH]2)cc1 | 14 | 9 | 23 | 17 | 15 | 8 | 12 | 15 | 12.5 (≈ 26 µM) | 25 (≈ 51.9 µM) | 6 (≈ 12.5 µM) | 12.5 (≈ 26 µM) | 12.5 (≈ 26 µM) | 12.5 (≈ 26 µM) | 12.5 (≈ 26 µM) | 18.67 | 28.21 | 0.309 | 0.443 | 21.65 | Time [33]: 35.22 min |
| COC(=O)[C@H](Cc1c[nH]c2ccccc12)NC(=O)c1cc(-c2nc3ccc([N+](=O)[O-])cc3[nH]2)ccc1O | 12 | 12 | 20 | 16 | 20 | 10 | 17 | 16 | 6 (≈ 12 µM) | 12.5 (≈ 25 µM) | 12.5 (≈ 25 µM) | 12.5 (≈ 25 µM) | 6 (≈ 12 µM) | 12.5 (≈ 25 µM) | 6 (≈ 12 µM) | 13.37 | 23.93 | 0.218 | 0.374 | 17.02 | Time [33]: 29.41 min |
| COC(=O)[C@@H]1CCCN1C(=O)c1ccc(-c2nc3cc(C)c(C)cc3[nH]2)cc1 | 13 | 11 | 22 | 17 | 16 | 9 | 13 | 17 | 6 (≈ 15.9 µM) | 12.5 (≈ 33.1 µM) | 6 (≈ 15.9 µM) | 12.5 (≈ 33.1 µM) | 6 (≈ 15.9 µM) | 25 (≈ 66.2 µM) | 6 (≈ 15.9 µM) | 32.25 | 45.34 | 0.473 | 0.676 | 35.57 | inhibition at 250 µg/mL [19]: 18.4%; Time [33]: 50.26 min |
| COC(=O)[C@@H](NC(=O)c1cc(I)c(-c2nc3cc(C)c(C)cc3[nH]2)c(I)c1)[C@@H](C)O | 20 | 13 | 23 | 16 | 19 | 8 | 10 | 15 | 6 (≈ 9.48 µM) | 12.5 (≈ 19.7 µM) | 6 (≈ 9.48 µM) | 12.5 (≈ 19.7 µM) | 6 (≈ 9.48 µM) | 25 (≈ 39.5 µM) | 10 (≈ 15.8 µM) | 31.22 | 69.45 | 0.587 | 0.987 | 40.6 | Time [33]: 78.32 min |
| COC(=O)[C@H](Cc1ccccc1)NC(=O)c1cc(-c2nc3cc(C)c(C)cc3[nH]2)ccc1O | 14 | 10 | 24 | 17 | 17 | 9 | 15 | 17 | 6 (≈ 13.5 µM) | 12.5 (≈ 28.2 µM) | 6 (≈ 13.5 µM) | 12.5 (≈ 28.2 µM) | 6 (≈ 13.5 µM) | 25 (≈ 56.4 µM) | 6 (≈ 13.5 µM) | 26.78 | 37.74 | 0.437 | 0.592 | 30.34 | Time [33]: 42.56 min |
| Cc1cc2nc(-c3ccc(C(=O)N[C@@H](CCCNC(=N)N[N+](=O)[O-])C(=O)O)cc3)[nH]c2cc1C | 15 | 11 | 25 | 19 | 17 | 10 | 14 | 16 | 12.5 (≈ 26.7 µM) | 25 (≈ 53.5 µM) | 6 (≈ 12.8 µM) | 12.5 (≈ 26.7 µM) | 12.5 (≈ 26.7 µM) | 12.5 (≈ 26.7 µM) | 12.5 (≈ 26.7 µM) | 18.38 | 38.12 | 0.302 | 0.438 | 21.51 | Time [33]: 34.96 min |
| Cc1cc2nc(-c3ccc(O)c(C(=O)N[C@@H](Cc4c[nH]c5ccccc45)C(=O)N[C@@H](C)C(=O)N[C@@H](Cc4ccc(O)cc4)C(=O)O)c3)[nH]c2cc1C | 16 | 11 | 22 | 18 | 18 | 12 | 15 | 17 | 12.5 (≈ 17.8 µM) | 12.5 (≈ 17.8 µM) | 6 (≈ 8.54 µM) | 12.5 (≈ 17.8 µM) | 6 (≈ 8.54 µM) | 12.5 (≈ 17.8 µM) | 6 (≈ 8.54 µM) | 13.25 | 23.98 | 0.224 | 0.377 | 17.02 | Time [33]: 29.19 min |
